From ChEMBL document CHEMBL1128741, “Synthesis and biological evaluation of 5-fluoro-2'-deoxyuridine phosphoramidate analogs” (J Med Chem, 1995)

Tests used:
B16 = experiment: In vitro cytotoxicity (LC99) was measured against B16 Melanoma cells; type: cell-based; conditions: mouse
In short: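 B16 melanoma cells in exponential growth, (2–3) × 10⁶ in 10 mL serum-free MEM, exposed to drug for 2 h, then washed and resuspended in MEM + 10% FBS. Plated at 50–50 000 cells/plate, grown 8 d at 37 °C. Colonies stained with crystal violet and counted. LC99 (2-log drop in colony formation) taken from log-linear part of log surviving fraction vs concentration.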

L1210 [1] = experiment: In vitro growth inhibition of L1210 cells 2 hours after administration of compound; type: functional, cell-based; conditions: Mus musculus, L1210, 2 h
In short: (§1)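 Exponentially growing L1210 cells at (3–6) × 10⁴/mL in Fischer's medium with 10% horse serum, glutamine and antibiotic-antimycotic. Drug exposure lasted the stated time (2, 8, 24 or 48 h). Cells were then spun down and resuspended in drug-free medium. Coulter counts were taken 48 h after the start of treatment and expressed as percent of control. IC50 is given in μM.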

L1210 [2] = experiment: In vitro growth inhibition of L1210 cells 24 hours after administration of compound; type: functional, cell-based; conditions: Mus musculus, L1210, 24 h; in short: as §1
L1210 [3] = experiment: In vitro growth inhibition of L1210 cells 48 hours after administration of compound; type: functional, cell-based; conditions: Mus musculus, L1210, 48 h; in short: as §1
L1210 [4] = experiment: In vitro growth inhibition of L1210 cells 8 hours after administration of compound; type: functional, cell-based; conditions: Mus musculus, L1210, 8 h; in short: as §1

Work on `CC1CC(C)(C)NC(CCOP(=O)(OC[C@H]2O[C@@H](n3cc(F)c(=O)[nH]c3=O)C[C@@H]2O)N2CCCCC2)O1` (stereo partly specified) yielded an LC99 (B16) of 650 µM, an IC50 (L1210 [1]) of 750 nM and an IC50 (L1210 [2]) of 24 nM. The IC50 (L1210 [3]) was 8 nM and the IC50 (L1210 [4]) was 260 nM.
With `Cc1cn([C@H]2C[C@H](O)[C@@H](COP(=O)(OCCC3NC(C)(C)CC(C)O3)N(CCBr)CCBr)O2)c(=O)[nH]c1=O` (stereo partly specified) the LC99 (B16) was 120 µM.
In the case of `CC1CC(C)(C)NC(CCOP(=O)(OC[C@H]2O[C@@H](n3ccc(=O)[nH]c3=O)C[C@@H]2O)N(CCBr)CCBr)O1` (stereo partly specified), the LC99 (B16) is reported as 155 µM.
With `CC1CC(C)(C)NC(CCOP(=O)(OC[C@H]2O[C@@H](n3cc(F)c(=O)[nH]c3=O)C[C@@H]2O)N(CCBr)CCBr)O1` (stereo partly specified) the LC99 (B16) was 100 µM.
`CC1CC(C)(C)NC(CCOP(=O)(OC[C@H]2O[C@@H](n3cc(F)c(=O)[nH]c3=O)C[C@@H]2O)N(C)CCBr)O1` (stereo partly specified) gave an LC99 (B16) of 101 µM, an IC50 (L1210 [1]) of 120 nM and an IC50 (L1210 [2]) of 18 nM. It also gave an IC50 (L1210 [3]) of 2.5 nM and an IC50 (L1210 [4]) of 50 nM.
For `CC1CC(C)(C)NC(CCOP(=O)(OC[C@H]2O[C@@H](n3cc(F)c(=O)[nH]c3=O)C[C@@H]2O)N(C)CCCl)O1` (stereo partly specified), the LC99 (B16) was 375 µM, the IC50 (L1210 [1]) was 300 nM and the IC50 (L1210 [2]) was 25 nM. For the same molecule, the IC50 (L1210 [3]) was 3.5 nM and the IC50 (L1210 [4]) was 160 nM.
`Cc1cn([C@H]2C[C@H](O)[C@@H](COP(=O)(OCCC3NC(C)(C)CC(C)O3)N(C)CCBr)O2)c(=O)[nH]c1=O` (stereo partly specified) showed an LC99 (B16) of 165 µM, an IC50 (L1210 [1]) of 13000 nM and an IC50 (L1210 [2]) of 7000 nM. For the same molecule, the IC50 (L1210 [3]) was 590 nM and the IC50 (L1210 [4]) was 10500 nM.
With `CC1CC(C)(C)NC(CCOP(=O)(OC[C@H]2O[C@@H](n3cc(F)c(=O)[nH]c3=O)C[C@@H]2O)N2CCOCC2)O1` (stereo partly specified) the IC50 (L1210 [1]) was 15000 nM, the IC50 (L1210 [2]) was 900 nM and the IC50 (L1210 [3]) was 150 nM. The IC50 (L1210 [4]) was 5000 nM.
Work on `Cc1ccc(S(=O)(=O)OCCN(C)P(=O)(OCCC2NC(C)(C)CC(C)O2)OC[C@H]2O[C@@H](n3cc(F)c(=O)[nH]c3=O)C[C@@H]2O)cc1` (stereo partly specified) yielded an LC99 (B16) of 141 µM, an IC50 (L1210 [1]) of 160 nM and an IC50 (L1210 [2]) of 19 nM. For the same molecule, the IC50 (L1210 [3]) was 2.5 nM and the IC50 (L1210 [4]) was 60 nM.
With `CC1CC(C)(C)NC(CCOP(=O)(OC[C@H]2O[C@@H](n3ccc(=O)[nH]c3=O)C[C@@H]2O)N(C)CCCl)O1` (stereo partly specified) the IC50 (L1210 [1]) was 40000 nM, the IC50 (L1210 [2]) was 6000 nM and the IC50 (L1210 [3]) was 550 nM. It also gave an IC50 (L1210 [4]) of 16500 nM.
`CC1CC(C)(C)NC(CCOP(=O)(OC[C@H]2O[C@@H](n3ccc(=O)[nH]c3=O)C[C@@H]2O)N(C)CCBr)O1` (stereo partly specified) was tested, and the LC99 (B16) was 319 µM, the IC50 (L1210 [1]) was 20000 nM and the IC50 (L1210 [2]) was 1300 nM. For the same molecule, the IC50 (L1210 [3]) was 430 nM and the IC50 (L1210 [4]) was 8200 nM.
With `CC1CC(C)(C)NC(CCOP(=O)(OC[C@H]2O[C@@H](n3cc(F)c(=O)[nH]c3=O)C[C@@H]2O)N(C)CCI)O1` (stereo partly specified) the LC99 (B16) was 95 µM, the IC50 (L1210 [1]) was 190 nM and the IC50 (L1210 [2]) was 6 nM. The IC50 (L1210 [3]) was 2 nM and the IC50 (L1210 [4]) was 75 nM.
With `O=c1[nH]cc(F)c(=O)[nH]1` [FLUOROURACIL] the LC99 (B16) was greater than 2000 µM, the IC50 (L1210 [1]) was 2200 nM and the IC50 (L1210 [2]) was 220 nM. For the same molecule, the IC50 (L1210 [3]) was 120 nM and the IC50 (L1210 [4]) was 630 nM.
